Screens: PubChem BioAssay, Johns Hopkins Ion Channel Center
KCNK3 inh: human KCNK3 channel inhibition, primary screen; CHO-KCNK3 thallium flux, FluxOR fluorescence; active compounds read low; B-score at 10 µM; actives 0.84% (n = 340,000); AID 602410;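 active = B-score under library mean minus 4 SD, starting fluorescence ratio at most library mean plus 5 SD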;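 note: more negative B-score means stronger inhibition of thallium flux through KCNK3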
KCNK9 inh: inhibitors of human KCNK9 two-pore domain potassium channel; actives 1.2% (n = 310,000); Q9NPC2; B-score at 10 µM; HEK293 KCNK9, FluxOR thallium flux fluorescence; active compounds read low;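 active = ratio B-score over 3 SD below the library mean, with starting fluorescence within 5 SD of its mean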;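 note: negative B-score means less thallium flux so channel inhibition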
hERG protect: hERG (human) protection from proarrhythmic block | Q12809 | CHO-hERG, FluxOR thallium flux, dofetilide IC70 present | actives 0.51% (n = 310,000) | activation (rescue from dofetilide block), less the hit threshold, % at 10 µM;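 active = activation above the mean of controls blocked by dofetilide plus 5 SD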;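 note: thallium influx through hERG after potassium depolarization seen as dye fluorescence rise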
KCNQ1 act: potentiators or activators of human KCNQ1 potassium channel | P51787 | CHO-K1 KCNQ1, thallium flux FluxOR fluorescence; active compounds read high | B-score at 10 µM | actives 0.35% (n = 310,000) | AID 2648;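 active = fluorescence ratio B-score, a plate-corrected score, at least three library SD, with initial intensity B-score within 5 SD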
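Test system: CHO-K1 cells stably expressing KCNQ1 / Medium: assay buffer / Also added: depolarizing K+/Tl+ stimulus, K2SO4 and Tl2SO4 each 12.5 mM in 5x stock / Incubation: 90 min dye loading and 20 min compound exposure, both at room temperature / Signal: thallium influx via FluxOR fluorescence, kinetic imaging / Evaluation: B score of baseline-normalized fluorescence ratio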
KCNQ1 inh: blocks the human KCNQ1 potassium channel; P51787; AID 2642; actives 1.3% (n = 310,000); B-score at 10 µM; CHO-K1 KCNQ1, FluxOR thallium flux fluorescence; active compounds read high;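 active = compounds whose thallium flux B-score, printed positive for inhibition, exceeds three library SD while starting fluorescence stays within three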;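 note: channel opened by potassium depolarization with thallium stimulus after 20 min compound exposure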
Kir21 block: Kir2.1 (mouse) channel inhibition; actives 0.85% (n = 310,000); HEK293-Kir2.1, FluxOR thallium flux fluorescence; active compounds read low; B-score at 10 µM; P35561;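 active = fluorescence ratio B-score at or below minus 3 SD of library scores, with starting-brightness B-score within 2 SD, cut at about -4.2 in these data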;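 note: channel flux triggered by added potassium and thallium sulfate stimulus; B-score of peak minus minimum fluorescence over baseline after thallium stimulus; more negative B-score means stronger Kir2.1 block with less thallium influx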
Target sequence (P35561 whole entry, looked up): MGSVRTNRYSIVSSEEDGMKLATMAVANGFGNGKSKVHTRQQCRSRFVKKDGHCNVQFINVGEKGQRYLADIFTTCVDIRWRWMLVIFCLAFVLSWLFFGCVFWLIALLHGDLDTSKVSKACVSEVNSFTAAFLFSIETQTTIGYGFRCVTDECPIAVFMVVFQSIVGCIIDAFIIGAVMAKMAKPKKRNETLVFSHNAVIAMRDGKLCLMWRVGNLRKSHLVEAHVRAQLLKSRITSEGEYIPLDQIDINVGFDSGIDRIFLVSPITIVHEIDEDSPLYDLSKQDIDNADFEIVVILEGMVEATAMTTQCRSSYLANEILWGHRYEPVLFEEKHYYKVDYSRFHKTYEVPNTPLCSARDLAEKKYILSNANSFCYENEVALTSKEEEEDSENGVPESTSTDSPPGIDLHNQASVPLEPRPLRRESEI
KCNK9 block conf: confirmation of human KCNK9 potassium channel inhibitors; shares compounds with KCNK9 inh; HEK293 KCNK9 cells, FluxOR thallium flux fluorescence; inhibition, % at 10 µM; actives 43% (n = 4,900);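 active = thallium signal inhibited by more than 5 SD of the compound-free buffer control wells, on both duplicate plates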;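 note: 0% = assay buffer control wells without compound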
Kir21 sel: selectivity of KCNK9 modulators against mouse Kir2.1 | actives 4% (n = 4,900) | inhibition, % at 10 µM | AID 492993 | Kir2.1 cells, FluxOR thallium flux fluorescence | shares compounds with KCNK9 inh;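 active = thallium signal drop more than 5 SD beyond the mean of the no-compound control wells, seen in both duplicate plates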;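 note: signal is fluorescence rise after thallium addition divided by baseline fluorescence; plate controls were assay buffer only for no effect and full block by chlorpromazine control for full effect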
HEK293 Tl ctr: second counter-screen for KCNK9 modulators: effect in non-induced cells; AID 492997; actives 40% (n = 4,900); non-induced KCNK9-HEK293, FluxOR thallium flux; shares compounds with KCNK9 inh; inhibition, % at 10 µM;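 active = thallium signal drop beyond 5 SD of the untreated control mean, on both duplicate plates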;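 note: plate controls were buffer only IC0 wells for no effect and SID17386958 at its maximal inhibitory level for full effect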
* = called active by the depositor. In the library only some 3.7% were active in any assay of this set; here they are far more common.

What do the screens show for `Cc1nn(C(C)C(=O)Nc2sc3c(c2C#N)CCCC3)c(C)c1[N+](=O)[O-]` (stereo not drawn)?
KCNK3 inh: inactive; KCNK9 inh: inactive; hERG protect: -0.4; KCNQ1 act: inactive; KCNQ1 inh: inactive; Kir21 block: 0.42

What do the screens show for `COc1ccc(NS(=O)(=O)c2ccc(NS(=O)(=O)c3cccs3)cc2)cc1`?
KCNK3 inh: inactive; KCNK9 inh: inactive; hERG protect: -4.1; KCNQ1 act: inactive; KCNQ1 inh: inactive; Kir21 block: 0.88

Results for CCOC(=O)CC1C(=O)NCCN1c1nc2ccc(C)cn2c(=O)c1/C=C1\SC(=S)N(CC(C)C)C1=O (stereo not drawn) ?
KCNK3 inh: inactive; KCNK9 inh: -9.87*; hERG protect: -18.9; KCNQ1 act: inactive; KCNQ1 inh: 8*; Kir21 block: -4.21; KCNK9 block conf: 45.5%*; Kir21 sel: 43.0%*; HEK293 Tl ctr: 61.5%*

What do the screens show for `CCN1CCN(C(=O)CCc2nnc(CCc3ccc(OC)cc3)o2)[C@@H](C)C1=O`?
KCNK3 inh: inactive; KCNK9 inh: inactive; hERG protect: -6.0; KCNQ1 act: inactive; KCNQ1 inh: inactive; Kir21 block: 1.2

What do the screens show for `CC(=O)Nc1ccc(S(=O)(=O)NCC2CC3CCC2C3)cc1` (stereo not drawn)?
KCNK3 inh: inactive

How did COc1cc(/C=C/C(=O)OCC(=O)N2CCC(Cc3ccccc3)CC2)ccc1O do in these assays?
KCNK3 inh: inactive; KCNK9 inh: inactive; hERG protect: -15.5; KCNQ1 act: inactive; KCNQ1 inh: inactive; Kir21 block: -0.11; KCNK9 block conf: inactive; Kir21 sel: inactive; HEK293 Tl ctr: inactive

What do the screens show for `CCc1cccc(C)c1N(C(=O)Cn1c(COC)nc2ccccc21)C(C)COC` (stereo not drawn)?
KCNK3 inh: inactive; KCNK9 inh: -10*; hERG protect: -10.2; KCNQ1 act: inactive; KCNQ1 inh: inactive; Kir21 block: 2.74; KCNK9 block conf: 40.5%*; Kir21 sel: inactive; HEK293 Tl ctr: 25.0%*

What do the screens show for `COc1ccc(CNc2nc3ccccc3n2CCN2CCCCC2)cc1`?
KCNK3 inh: inactive; KCNK9 inh: inactive; hERG protect: -11.2; KCNQ1 act: inactive; KCNQ1 inh: inactive; Kir21 block: -2.3

Results for COC(=O)N/N=C/c1cc(Br)ccc1O ?
KCNK3 inh: inactive; KCNK9 inh: inactive; hERG protect: -2.8; KCNQ1 act: inactive; KCNQ1 inh: inactive; Kir21 block: -0.16

Results for Cc1ccc(C(=O)Nc2ccccc2C(=O)O)cc1S(=O)(=O)Nc1ccc(Br)cc1 ?
KCNK3 inh: inactive; KCNK9 inh: inactive; hERG protect: -15.0; KCNQ1 act: inactive; KCNQ1 inh: 6*; Kir21 block: 0.57; KCNK9 block conf: inactive; Kir21 sel: inactive; HEK293 Tl ctr: inactive

How did O=C1C(Nc2ccccc2)=C(N2CCCCC2)C(=O)c2ccccc21 do in these assays?
KCNK3 inh: inactive; KCNK9 inh: inactive; hERG protect: -6.6; KCNQ1 act: inactive; KCNQ1 inh: inactive; Kir21 block: 0.28

What do the screens show for `C[C@@H](NC(=O)Cn1ccc(N)nc1=O)c1cccc2ccccc12`?
KCNK3 inh: inactive

Results for CCn1cc(CCCC(=O)NCc2ccc(OC)cc2)c2ccccc21 ?
KCNK3 inh: inactive; KCNK9 inh: inactive; hERG protect: -3.1; KCNQ1 act: inactive; KCNQ1 inh: inactive; Kir21 block: -2.46; KCNK9 block conf: inactive; Kir21 sel: inactive; HEK293 Tl ctr: inactive

Results for CCN1C(=O)[C@H]2[C@@H](c3ccc(-c4cccc(Cl)c4)c(OC)c3)N[C@@](CC(C)C)(C(=O)OC)[C@H]2C1=O ?
KCNK3 inh: inactive; KCNK9 inh: -9.89*; hERG protect: -8.9; KCNQ1 act: inactive; KCNQ1 inh: inactive; Kir21 block: -0.67; KCNK9 block conf: 43.5%*; Kir21 sel: inactive; HEK293 Tl ctr: 44.0%*

What do the screens show for `CCOc1ccc(NC(=O)c2ccco2)cc1`?
KCNK3 inh: inactive; KCNK9 inh: inactive; hERG protect: 1.9; KCNQ1 act: inactive; KCNQ1 inh: inactive; Kir21 block: 0.03

What do the screens show for `O=C(COC(=O)Cc1ccsc1)Nc1ccc(Br)cc1F`?
KCNK3 inh: inactive

How did c1ccc(COC2CCCN(Cc3nc(Cc4ccccc4)no3)C2)cc1 (stereo not drawn) do in these assays?
KCNK3 inh: inactive; KCNK9 inh: inactive; hERG protect: -8.9; KCNQ1 act: inactive; KCNQ1 inh: inactive; Kir21 block: -1.11; KCNK9 block conf: inactive; Kir21 sel: inactive; HEK293 Tl ctr: inactive

What do the screens show for `CN(CC1CCN(CCc2cccc(C(F)(F)F)c2)CC1)C(=O)c1ccc(F)cc1`?
KCNK3 inh: inactive; KCNK9 inh: inactive; hERG protect: -2.3; KCNQ1 act: inactive; KCNQ1 inh: inactive; Kir21 block: -0.04; KCNK9 block conf: inactive; Kir21 sel: inactive; HEK293 Tl ctr: inactive

Results for CCN1CCN(C(=S)Nc2sc(C)c(-c3ccccc3)c2C(=O)OC)CC1 ?
KCNK3 inh: inactive; KCNK9 inh: inactive; hERG protect: -6.1; KCNQ1 act: inactive; KCNQ1 inh: 6*; Kir21 block: -0.9; KCNK9 block conf: inactive; Kir21 sel: inactive; HEK293 Tl ctr: inactive

How did O=C(N/N=C/c1ccccn1)c1cc(-c2ccc3ccccc3c2)n[nH]1 do in these assays?
KCNK3 inh: inactive; KCNK9 inh: -12.8*; hERG protect: -8.6; KCNQ1 act: inactive; KCNQ1 inh: inactive; Kir21 block: -1.2; KCNK9 block conf: 45.0%*; Kir21 sel: inactive; HEK293 Tl ctr: 31.0%*

What do the screens show for `N#C/C(=C\c1ccc(-c2ccc([N+](=O)[O-])cc2)o1)C(=O)Nc1nc(-c2cccs2)cs1`?
KCNK3 inh: inactive; KCNK9 inh: inactive; hERG protect: -9.8; KCNQ1 act: inactive; KCNQ1 inh: inactive; Kir21 block: 0.08

What do the screens show for `CCN(CC)C(=O)CC(c1ccccc1)c1ccco1` (stereo not drawn)?
KCNK3 inh: inactive; KCNK9 inh: inactive; hERG protect: -11.3; KCNQ1 act: inactive; KCNQ1 inh: inactive; Kir21 block: -1.65
